From the EternaBench riboswitch data

Key:
MS2 coat protein [1] = assay: apparent Kd, MS2 coat protein; higher = weaker binding; RNA-MaP array; theophylline 2 mM where present
How it was run: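 Designs were transcribed by stalled E. coli RNA polymerase on Illumina sequencing-chip clusters. They were titrated with SNAP-549-labelled MS2 coat protein from 0.7 or 1.5 nM, doubling to 3 µM, without and then with constant ligand. Buffer: 100 mM Tris-HCl pH 7.5, 80 mM KCl, 4 mM MgCl2, BSA, DTT, yeast tRNA, Tween-20. Green signal was normalised to red-channel RNA signal and control-cluster median Fmax. Apparent Kd is the median of filtered per-cluster binding-curve fits.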

MS2 coat protein [2] = assay: apparent Kd, MS2 coat protein; higher = weaker binding; RNA-MaP array
How it was run: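 For each design, the apparent Kd is the median of binding-curve fits across its clusters. Designs measured on fewer than 10 clusters were dropped. The RNAs were transcribed from sequenced DNA templates on an Illumina sequencing chip and incubated at room temperature, with or without input ligand, with fluorescently labeled MS2 coat protein at 1.5 nM to 3 μM.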

[3] = designed as: ON switch for theophylline, no ligand
[4] = ligand present: theophylline, designed as: ON switch for theophylline
[5] = designed as: OFF switch for theophylline, no ligand
[6] = ligand present: theophylline, designed as: OFF switch for theophylline
[7] = designed as: ON switch for flavin mononucleotide, no ligand
[8] = ligand present: flavin mononucleotide, designed as: ON switch for flavin mononucleotide
[9] = designed as: OFF switch for flavin mononucleotide, no ligand
[10] = ligand present: flavin mononucleotide, designed as: OFF switch for flavin mononucleotide

GUCCUAGCGAUCGCUCGCUAGGACGCGGAUACCAGCGAGGUCCAUCGCCCUUGGCAGCCGAACAUGAGGAUCACCCAUGUCGGUA
apparent Kd (MS2 coat protein [1]; [3]): 9.59 nM
apparent Kd (MS2 coat protein [1]; [4]): 14.9 nM

AGAAUACAUGUUUUAAUACGGAAAACUGAUACCAGUGUAUCUAUUCACCCUUGGCAGCAGAGACAUGAGGAUCACCCAUGUAUUA
apparent Kd (MS2 coat protein [1]; [3]): 41.3 nM
apparent Kd (MS2 coat protein [1]; [4]): 28.6 nM

AGCGAUAUGCAUGAUACCAGCUACAUGAGGAUCACCCAUGUGCGUCAGAAAUGACUGUGUAGCCCUUGGCAGCAUAAAGCAUGUA
apparent Kd (MS2 coat protein [1]; [5]): 45.1 nM
apparent Kd (MS2 coat protein [1]; [6]): 87.2 nM

UGACAUUGCUGCGAUACCAGACAUGAGGAUCACCCAUGUACCAAGGUAACCGAAAGGCAUGUCCCUUGGCAGCGCAGCAAUGUCU
apparent Kd (MS2 coat protein [1]; [5]): 11.5 nM
apparent Kd (MS2 coat protein [1]; [6]): 197 nM

AUAAGUAAUGUUACGUGUUUAAUUGCAGAUACCAGACUAUACGUUGUCCCUUGGCAGCUGAAUUACAUGAGGAUCACCCAUGUUG
apparent Kd (MS2 coat protein [1]; [5]): 25.9 nM
apparent Kd (MS2 coat protein [1]; [6]): 25 nM

UCCUCCUCCGCAAGGAGGAGGAGUUGCGAUACCAGCACGGAAACGUGCCCUUGGCAGCGCACAUGAGGAUCACCCAUGUCAUGUU
apparent Kd (MS2 coat protein [1]; [5]): 18 nM
apparent Kd (MS2 coat protein [1]; [6]): 24 nM

UAACAUGAGGAUCACCCAUGUAUAGUCGAUACCAGCUCUGUCUAGAGCCCUUGGCAGCGACACUGGUAUCCAUGGGUGUGGAUAC
apparent Kd (MS2 coat protein [1]; [3]): 108 nM
apparent Kd (MS2 coat protein [1]; [4]): 56.1 nM

AUUUACAUGGUCAUAUAUAUAUCGUCAGAUACCAGACUAGAUAUUGUCCCUUGGCAGCUGUUACAUGAGGAUCACCCAUGUUAUA
apparent Kd (MS2 coat protein [1]; [5]): 230 nM
apparent Kd (MS2 coat protein [1]; [6]): 131 nM

AGUCUAUGAAGAGAUACCAGUGAGAGACAUAGACAUGAGGAUCACCCAUGUGACAUGAAGCACCCUUGGCAGCUCAACGAGCUCA
apparent Kd (MS2 coat protein [1]; [3]): 42.8 nM
apparent Kd (MS2 coat protein [1]; [4]): 16.1 nM

ACAUGAGGAUCACCCAUGUGGCGUCUUGAUACCAGACCCGCACUAGUCCCUUGGCAGCAACUACGUGAGGGUCGCCCAUGUGUAG
apparent Kd (MS2 coat protein [1]; [5]): 35.9 nM
apparent Kd (MS2 coat protein [1]; [6]): 46.8 nM

ACAUGAGGAUCACCCAUGUUCCUCGCCGAUACCAGUGAAGAAUUACGCCCUUGGCAGCGGAAAGAGUGUUUUGGAGAUGAGGUAC
apparent Kd (MS2 coat protein [1]; [5]): 72.6 nM
apparent Kd (MS2 coat protein [1]; [6]): 108 nM

AUAUUACAUGUUAUUAUACGGUAUACUGAUACCAGUGUUUCUAUUCACCCUUGGCAGCAGCAACAUGAGGAUCACCCAUGUAUUA
apparent Kd (MS2 coat protein [1]; [3]): 16.7 nM
apparent Kd (MS2 coat protein [1]; [4]): 16.9 nM

AGCGACAUGCGUGAUACCAGCUACAUGAGGAUCACCCAUGUACGUCAGUAAUGACUGUGUAGCCCUUGGCAGCAUAAUGCAUGUC
apparent Kd (MS2 coat protein [1]; [5]): 34.4 nM
apparent Kd (MS2 coat protein [1]; [6]): 67.2 nM

UAUUUUGUGAUGGAUACCAGCAGAGAAAACGUUUAUCCUAACAUGAGGAUCACCCAUGUAUGCCCUUGGCAGCUGUUGUGGGAUA
apparent Kd (MS2 coat protein [1]; [5]): 30.8 nM
apparent Kd (MS2 coat protein [1]; [6]): 36.1 nM

AAAGGCGGGCAGGAUACCAGCGCUAACAUGAGGAUCACCCAUGUACAAAUAAUAACAUGGUGCCCUUGGCAGCCUGGGCGUCUGC
apparent Kd (MS2 coat protein [1]; [3]): 56 nM
apparent Kd (MS2 coat protein [1]; [4]): 285 nM

AAACGUUGCUGCGAUACCAGACAUGAGGAUCACCCAUGUACCAAGAAAACGUACAUAAAUGUCCCUUGGCAGCGCAGCAACGAAA
apparent Kd (MS2 coat protein [1]; [5]): 582 nM
apparent Kd (MS2 coat protein [1]; [6]): 1110 nM

UGUAACAUGAGGAUCACCCAUGUGAGUGAUACCAGACUAGUAUUAGUCCCUUGGCAGCACGCUGGGCGAGUGUAUAGUCUAUGCG
apparent Kd (MS2 coat protein [1]; [3]): 85.9 nM
apparent Kd (MS2 coat protein [1]; [4]): 84.9 nM

AAGGUGAUCCUCGAUACCAGCUCAACAUGAGGAUCACCCAUGUAAGCCUGGAAACAGGCGAGCCCUUGGCAGCGAGUUACAUCAA
apparent Kd (MS2 coat protein [1]; [3]): 62.1 nM
apparent Kd (MS2 coat protein [1]; [4]): 17.8 nM

AGAUCUUUCGAAAGAAGGAUCUUGUCUGAUACCAGAGACGAAAGUCUCCCUUGGCAGCAGUGCCAACAUGAGGAUCACCCAUGUA
apparent Kd (MS2 coat protein [1]; [3]): 20.1 nM
apparent Kd (MS2 coat protein [1]; [4]): 21.4 nM

GAUAGUUGAAGGGAUACCAGCCUGGACAUGAGGAUCACCCAUGUAGCGUGUUUGAAACUGGGCCCUUGGCAGCCCAUAUUGUGUA
apparent Kd (MS2 coat protein [1]; [3]): 15.9 nM
apparent Kd (MS2 coat protein [1]; [4]): 14.6 nM

GCUGUAAGUGCAGAUACCAGCAUGUUAUAUUUCUAAUGACAUGAGGAUCACCCAUGUAAAUGCCCUUGGCAGCUGCACUUACAGC
apparent Kd (MS2 coat protein [1]; [3]): 18.9 nM
apparent Kd (MS2 coat protein [1]; [4]): 18.8 nM

AUGUCGUUGAAUACAGCGGCAUGGUGUGAUACCAGAAUGAUCAAAUUCCCUUGGCAGCAUCACAUGAGGAUCACCCAUGUUAAGG
apparent Kd (MS2 coat protein [1]; [3]): 38.3 nM
apparent Kd (MS2 coat protein [1]; [4]): 52 nM

GACCUUGCGGGCGCCCGCAAGGUCGCGGAUACCAGCGAGGUCCAUCGCCCUUGGCAGCCGAACAUGAGGAUCACCCAUGUCGGUU
apparent Kd (MS2 coat protein [1]; [3]): 10.9 nM
apparent Kd (MS2 coat protein [1]; [4]): 11.8 nM

AGAGGUGCAACAGAUACCAGUCUACCGUACCUCAGAGAACAUGAGGAUCACCCAUGUAUAGACCCUUGGCAGCUGAUGUUAUUCA
apparent Kd (MS2 coat protein [1]; [5]): 22.3 nM
apparent Kd (MS2 coat protein [1]; [6]): 79 nM

GAUAGUUGAUGGGAUACCAGCGUGCACAUGAGGAUCACCCAUGUGGUUCGUGUACGACGGCGCCCUUGGCAGCCCAUAUUGUGUA
apparent Kd (MS2 coat protein [1]; [3]): 151 nM
apparent Kd (MS2 coat protein [1]; [4]): 18.9 nM

UAUAUUGUGAUGGAUACCAGCAGAGAAAACGUUUAUCCUAACAUGAGGAUCACCCAUGUAUGCCCUUGGCAGCUGUUGUGGUAUA
apparent Kd (MS2 coat protein [1]; [6]): 44.4 nM

ACACAUGAGGAUCACCCAUGUUGCAUAGAUACCAGAUAACGUGAGAUCCCUUGGCAGCUAACUGCAUGAACUUGACAUGCAUCAU
apparent Kd (MS2 coat protein [1]; [3]): 42.4 nM
apparent Kd (MS2 coat protein [1]; [4]): 136 nM

AUAAAUAAAACCGAUACCAGCCUUAUACAUGAGGAUCACCCAUGUUAUGCUUCCUUUUUUGGCCCUUGGCAGCGGAAAUGGGUAA
apparent Kd (MS2 coat protein [1]; [3]): 83.3 nM
apparent Kd (MS2 coat protein [1]; [4]): 40.8 nM

UGACAUUGCUCAGAUACCAGACAUGAGGAUCACCCAUGUACCAAGGUACGAAAAUAACAUGUCCCUUGGCAGCUGAGCAAUGUCU
apparent Kd (MS2 coat protein [1]; [5]): 13.6 nM
apparent Kd (MS2 coat protein [1]; [6]): 251 nM

AGCGACAUGCAUGAUACCAGCUACAUGAGGAUCACCCAUGUACGUCAGUAAUGACUGUGUAGCCCUUGGCAGCAUAAAGCAUGUC
apparent Kd (MS2 coat protein [1]; [5]): 28.8 nM
apparent Kd (MS2 coat protein [1]; [6]): 56.7 nM

UUGUGGGCGCUUCAGGAUAUCGCAAAAGAAACAUGAGGAUCACCCAUGUGGCCGAAGCAACUGGGCGAGAAGGGAAAGGCCCGAAG
apparent Kd (MS2 coat protein [2]; [7]): 17.3 nM
apparent Kd (MS2 coat protein [2]; [8]): 14.1 nM

ACUAGUAGGCAAGGAUAUGGCCUCAUAAGAUAGCCAGAAGGUGCUACGGACAUGAGGAUCACCCAUGUGCAGCUCGUACGGUGG
apparent Kd (MS2 coat protein [2]; [7]): 367 nM
apparent Kd (MS2 coat protein [2]; [8]): 155 nM

GUGAAACAUGAGGAUCACCCAUGUCAGGAUAUACUAAUGUCCGCUCGAUUGGACCUGUGUAGAAGGGACUGUGA
apparent Kd (MS2 coat protein [2]; [9]): 12.7 nM
apparent Kd (MS2 coat protein [2]; [10]): 17.6 nM

ACAUGAGGAUCACCCAUGUGCCUCGAUAGGUAACUGAGACCCAGAAGGCCAGCGCGUUGCGCCUUGGAGGAUAUGGCAAACAAG
apparent Kd (MS2 coat protein [2]; [7]): 34.5 nM
apparent Kd (MS2 coat protein [2]; [8]): 19.7 nM

GCUCUCCAAGGAUAUUAGGUGUGUUACAUGAGGAUCACCCAUGUUUUCCAAUGAAUCGUCUAAGAAGGUGGCUAUU
apparent Kd (MS2 coat protein [2]; [9]): 14.3 nM
apparent Kd (MS2 coat protein [2]; [10]): 12.9 nM
